Laboratory results published in ChEMBL document CHEMBL2396525, “Synthesis and anti-HCMV activity of 1-[ω-(phenoxy)alkyl]uracil derivatives and analogues thereof” (Bioorg Med Chem, 2013).
Activity calls are given as the source filed them. The rule behind the calls is not given here.

Key:
[1] = test system: Respiratory syncytial virus; test: Antiviral activity against Respiratory syncytial virus Long; assay type: functional, organism-based
How it was run: (§1)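 Confluent HEL, Vero, HeLa or MDCK cell cultures were inoculated with 100 CCID50 of virus alongside varying compound concentrations. Cytopathicity was scored when it reached completion in untreated virus controls. EC50 is the concentration that reduces virus-induced cytopathogenicity by 50%.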

[2] = Cytotoxicity against HEL assessed as minimum cytotoxic concentration required to cause microscopically detectable alteration in cell morphology; assay type: cell-based; conditions: human, HEL cells
[3] = test system: Mammalian orthoreovirus 1; test: Antiviral activity against Reovirus-1; assay type: functional, organism-based; how it was run: as §1
[4] = test system: Human betaherpesvirus 5; test: Antiviral actiivty against Human herpesvirus 5 AD169 infected in HEL assessed as reduction of virus-induced plaque formation; assay type: functional, organism-based; conditions: Human betaherpesvirus 5, AD169
How it was run: (§2)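 HCMV strains AD-169 and Davis were tested on confluent human embryonic lung fibroblast monolayers infected with 100 PFU in the presence of serial compound concentrations. Plaques were counted once formation was complete in untreated infected controls. EC50 is the concentration that cuts plaque formation by 50%.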

[5] = test system: Punta Toro virus; test: Antiviral activity against Punta Toro virus; assay type: functional, organism-based; how it was run: as §1
[6] = test system: Human alphaherpesvirus 2; test: Antiviral activity against Herpes simplex virus type 2 Lyons; assay type: functional, organism-based; how it was run: as §1
[7] = test system: Human immunodeficiency virus 2; test: Antiviral activity against HIV2 ROD infected in human CEM cells assessed as inhibition of virus-induced giant cell formation after 4 to 5 days; assay type: functional, organism-based; conditions: ISOLATE ROD, CCRF-CEM
How it was run: (§3)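 CEM cells at about 3 × 10^5 cells/mL were infected with 100 CCID50 of HIV per mL, with compound dilutions present. They were incubated 4–5 days at 37 °C in humidified CO2, and syncytia were scored microscopically. EC50 is the concentration that inhibits giant cell formation by 50%.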

[8] = test system: Human respirovirus 3; test: Antiviral activity against Parainfluenza virus 3; assay type: functional, organism-based; how it was run: as §1
[9] = test system: Coxsackievirus B4; test: Antiviral activity against Coxsackie B4 virus; assay type: functional, organism-based; how it was run: as §1
[10] = test system: Human alphaherpesvirus 1; test: Antiviral activity against Herpes simplex virus type 1 KOS; assay type: functional, organism-based; how it was run: as §1
[11] = test system: HEL; test: Cytotoxicity against HEL; assay type: cell-based; conditions: human
[12] = test system: Human alphaherpesvirus 1; test: Antiviral activity against thymidine kinase deficient acyclovir-resistant Herpes simplex virus type 1 KOS; assay type: functional, organism-based
[13] = test system: Feline coronavirus; test: Antiviral activity against Feline coronavirus; assay type: functional, organism-based
[14] = test system: Vesicular stomatitis virus; test: Antiviral activity against Vesicular stomatitis virus; assay type: functional, organism-based
[15] = test system: Influenza A virus; test: Antiviral activity against Influenza virus A virus H3N2; assay type: functional, organism-based
How it was run: (§4)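 The assay was a cell-based cytopathicity inhibition test on confluent monolayers with serial compound dilutions. EC50 was the concentration that reduced virus-induced cytopathicity by 50%.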

[16] = test system: Vaccinia virus; test: Antiviral activity against Vaccinia virus Lederle; assay type: functional, organism-based; conditions: Orthopoxvirus vaccinia
[17] = test system: Human immunodeficiency virus 1; test: Antiviral activity against HIV1 3B infected in human CEM cells assessed as inhibition of virus-induced giant cell formation after 4 to 5 days; assay type: functional, organism-based; conditions: CCRF-CEM; how it was run: as §3
[18] = test system: Influenza B virus; test: Antiviral activity against Influenza B virus; assay type: functional, organism-based; how it was run: as §4
[19] = test system: Influenza A virus; test: Antiviral activity against Influenza virus A virus H1N1; assay type: functional, organism-based; how it was run: as §4
[20] = test system: Human betaherpesvirus 5; test: Antiviral actiivty against Human herpesvirus 5 Davis infected in HEL assessed as reduction of virus-induced plaque formation; assay type: functional, organism-based; conditions: Human betaherpesvirus 5, Davis; how it was run: as §2
[21] = test system: Human alphaherpesvirus 3; test: Antiviral activity against Varicella-zoster virus OKA; assay type: functional; conditions: strain Oka vaccine
How it was run: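 Confluent cell monolayers were infected with 10 or 100 PFU of VZV in the presence of serial compound dilutions. Plaque formation was recorded once untreated infected controls reached completion. EC50 was the concentration that reduced plaque formation by 50%.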

[22] = test system: Sindbis virus; test: Antiviral activity against Sindbis virus; assay type: functional, organism-based; how it was run: as §1
[23] = test system: Human alphaherpesvirus 2; test: Antiviral activity against Herpes simplex virus type 2 G; assay type: functional, organism-based; conditions: strain G; how it was run: as §1
[24] = test system: Human alphaherpesvirus 3; test: Antiviral activity against Varicella-zoster virus YS; assay type: functional, organism-based
How it was run: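 VZV was assayed by plaque formation. Confluent cell cultures received 10 or 100 PFU with varying compound concentrations, and plaques were recorded once complete in untreated infected controls. EC50 is the concentration that reduces plaque formation by 50%.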

Compound | Activity [1] | MCC [2] [µM] | Activity [3] | EC50 [4] [µM] | Activity [5] | Activity [6] | Activity [7] | Activity [8] | Activity [9] | Activity [10] | Activity [12] | Activity [13] | Activity [14] | Activity [15] | Activity [16] | Activity [17] | Activity [18] | Activity [19] | EC50 [20] [µM] | Activity [21] | further results
CCCOC(=O)c1ccc(OCCCCCn2ccc(=O)[nH]c2=O)cc1 | inactive | ≥ 100 | inactive | 45 | inactive | inactive | inactive | inactive | inactive | inactive | inactive | inactive | inactive | inactive | inactive | inactive | inactive | inactive | 45 | inactive | CC50 [11]: > 100 µM; Activity [22]: inactive; Activity [23]: inactive; Activity [24]: inactive
N#Cc1ccc(OCCCCCn2ccc(=O)[nH]c2=O)cc1 | inactive | 100 | inactive | 8.9 | inactive | inactive | inactive | inactive | inactive | inactive | inactive | inactive | inactive | inactive | inactive | inactive | inactive | inactive | 5.5 | inactive | CC50 [11]: 100 µM; Activity [22]: inactive; Activity [23]: inactive; Activity [24]: inactive
Nc1nc(O)c2ncn(COC(CO)CO)c2n1 [GANCICLOVIR] |  | 394 |  |  |  |  |  |  |  |  |  |  |  |  |  |  |  |  | 8.3 |  | CC50 [11]: 200 µM
O=c1[nH]c(=O)n(CCCCCOc2ccc(Br)cc2)cc1I | inactive | ≥ 100 | inactive | 13 | inactive | inactive | inactive | inactive | inactive | inactive | inactive | inactive | inactive | inactive | inactive | inactive | inactive | inactive | 20 | inactive | CC50 [11]: > 100 µM; Activity [22]: inactive; Activity [23]: inactive; Activity [24]: inactive
O=c1ccn(CCCCCOc2ccc([N+](=O)[O-])cc2)c(=O)[nH]1 | inactive | 20 | inactive | > 4 | inactive | inactive | inactive | inactive | inactive | inactive | inactive | inactive | inactive | inactive | inactive | inactive | inactive | inactive | > 4 | inactive | Activity [22]: inactive; Activity [23]: inactive; Activity [24]: inactive
O=c1ccn(CCCCCOc2ccc(-c3ccccc3)cc2)c(=O)[nH]1 | inactive | 100 | inactive | > 20 | inactive | inactive | inactive | inactive | inactive | inactive | inactive | inactive | inactive | inactive | inactive | inactive | inactive | inactive | 54 | inactive | Activity [22]: inactive; Activity [23]: inactive; Activity [24]: inactive
O=C(O)c1ccc(OCCCCCn2ccc(=O)[nH]c2=O)cc1 | inactive | > 100 | inactive | > 100 | inactive | inactive | inactive | inactive | inactive | inactive | inactive | inactive | inactive | inactive | inactive | inactive | inactive | inactive | > 100 | inactive | Activity [22]: inactive; Activity [23]: inactive; Activity [24]: inactive
O=c1ccn(CCCCOc2ccc(Br)cc2)c(=O)[nH]1 | inactive | 100 | inactive | > 20 | inactive | inactive | inactive | inactive | inactive | inactive | inactive | inactive | inactive | inactive | inactive | inactive | inactive | inactive | > 20 | inactive | Activity [22]: inactive; Activity [23]: inactive; Activity [24]: inactive
O=c1ccn(CCCCCCOc2ccc(Br)cc2)c(=O)[nH]1 | inactive | 20 | inactive | > 4 | inactive | inactive | inactive | inactive | inactive | inactive | inactive | inactive | inactive | inactive | inactive | inactive | inactive | inactive | > 4 | inactive | Activity [22]: inactive; Activity [23]: inactive; Activity [24]: inactive
Nc1ccn(C[C@@H](CO)OCP(=O)(O)O)c(=O)n1 [CIDOFOVIR] |  | 317 |  | 1.3 |  |  |  |  |  |  |  |  |  |  |  |  |  |  | 1.1 |  | CC50 [11]: 161 µM
O=c1ccn(CCCOc2ccc(Br)cc2)c(=O)[nH]1 | inactive | > 100 | inactive | > 100 | inactive | inactive | inactive | inactive | inactive | inactive | inactive | inactive | inactive | inactive | inactive | inactive | inactive | inactive | > 100 | inactive | Activity [22]: inactive; Activity [23]: inactive; Activity [24]: inactive
O=c1ccn(CCCCCOc2ccc(Cl)cc2)c(=O)[nH]1 | inactive | > 100 | inactive | > 100 | inactive | inactive | inactive | inactive | inactive | inactive | inactive | inactive | inactive | inactive | inactive | inactive | inactive | inactive | > 100 | inactive | Activity [22]: inactive; Activity [23]: inactive; Activity [24]: inactive
